Experimental data taken from ChEMBL document CHEMBL1142894, “Preparation of 5-aryl-3-alkylthio-l,2,4-triazoles and corresponding sulfones with antiinflammatory-analgesic activity” (Bioorg Med Chem, 2007).
Calls of active or inactive are those of the source. The rule behind the calls is not given here.

Assays:
[1] = system: Mus musculus; test: Analgesic activity against p-benzoquinone-induced abdominal constriction in Swiss albino mouse assessed as number of writhings at 200 mg/kg, po; format: functional, Abdomen
How it was run: (§1)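 Test samples given orally in 0.5% CMC; vehicle to controls. 60 min later, 2.5% (v/v) p-benzoquinone in distilled water, 0.1 ml/10 g, given i.p. Mice housed singly; writhes counted for 15 min starting 5 min after injection. Activity is % change from vehicle controls. n = 6; mean ± SEM.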

[2] = system: Mus musculus; test: Inhibition of carrageenan-induced paw edema in Swiss albino mouse at 50 mg/kg, po after 270 mins relative to control; format: functional; conditions: 4.5 h
How it was run: (§2)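 Mice, n = 6 per group. Test agent given orally as a suspension in 0.5% sodium CMC in distilled water; controls received vehicle only. Afterwards, 0.5 mg/25 ll carrageenan in saline (154 mM NaCl) injected subplantar into the right hind paw, saline into the left. Right-minus-left footpad thickness measured by dial gauge caliper every 90 min for 6 h. Inhibition is relative to vehicle-control group means.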

[3] = system: Mus musculus; test: Acute toxicity in Swiss albino mouse assessed as lethal effect at 200 mg/kg/day, po after 72 hrs; format: organism-based; set-up: route oral; conditions: in vivo
How it was run: (§3)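 Oral single dose suspended in 0.5% carboxymethylcellulose, given after a 24 h fast; food and water returned 1 h after dosing. Vehicle-only controls. Mice observed at 1 h, then once daily for 72 h, for toxic signs and mortality.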

[4] = system: Mus musculus; test: Inhibition of p-benzoquinone-induced writhing in Swiss albino mouse at 25 mg/kg, po relative to control; format: functional
How it was run: (§4)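 Mice, n = 6 per group, dosed orally with a suspension in 0.5% sodium CMC. 60 min later, 0.1 ml/10 g of 2.5% […] p-benzoquinone in distilled water given ip. Abdominal writhes counted per animal for 15 min, starting 5 min after injection. Expressed as % change in mean writhing count versus vehicle controls.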

[5] = system: Mus musculus; test: Inhibition of carrageenan-induced paw edema in Swiss albino mouse at 100 mg/kg, po after 270 mins relative to control; format: functional; conditions: 4.5 h
How it was run: (§5)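 Oral dosing in 0.5% CMC; vehicle to controls. Then carrageenan (0.5 mg/25 ll, freshly suspended in 154 mM saline) injected into the right hind paw subplantar tissue; saline into the left paw. Right-left footpad thickness difference measured by dial gauge calliper every 90 min over 6 h. Inhibition % is relative to vehicle control. n = 6; mean ± SEM.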

[6] = system: Mus musculus; test: Analgesic activity against p-benzoquinone-induced abdominal constriction in Swiss albino mouse assessed as number of writhings at 25 mg/kg, po; format: functional, Abdomen; how it was run: as §1
[7] = system: Mus musculus; test: Acute toxicity in Swiss albino mouse assessed as lethal effect at 25 mg/kg/day, po after 72 hrs; format: organism-based; set-up: route oral; conditions: in vivo; how it was run: as §3
[8] = system: Mus musculus; test: Antiinflammatory activity against carrageenan-induced paw edema in Swiss albino mouse assessed as swelling thickness at 25 mg/kg, po after 180 mins; format: functional; how it was run: as §5
[9] = system: Mus musculus; test: Inhibition of carrageenan-induced paw edema in Swiss albino mouse at 100 mg/kg, po after 360 mins relative to control; format: functional; conditions: 6 h; how it was run: as §5
[10] = system: Mus musculus; test: Inhibition of carrageenan-induced paw edema in Swiss albino mouse at 100 mg/kg, po after 90 mins relative to control; format: functional; conditions: 1.5 h; how it was run: as §5
[11] = system: Mus musculus; test: Antiinflammatory activity against carrageenan-induced paw edema in Swiss albino mouse assessed as swelling thickness at 25 mg/kg, po after 360 mins; format: functional; how it was run: as §5
[12] = system: Mus musculus; test: Inhibition of carrageenan-induced paw edema in Swiss albino mouse at 100 mg/kg, po after 180 mins relative to control; format: functional; conditions: 3 h; how it was run: as §5
[13] = system: Mus musculus; test: Antiinflammatory activity against carrageenan-induced paw edema in Swiss albino mouse assessed as swelling thickness at 100 mg/kg, po after 270 mins; format: functional; how it was run: as §5
[14] = system: Mus musculus; test: Inhibition of p-benzoquinone-induced writhing in Swiss albino mouse at 50 mg/kg, po relative to control; format: functional; how it was run: as §4
[15] = system: Mus musculus; test: Inhibition of carrageenan-induced paw edema in Swiss albino mouse at 50 mg/kg, po after 180 mins relative to control; format: functional; conditions: 3 h; how it was run: as §5
[16] = system: Mus musculus; test: Gastric-ulcerogenic effect in Swiss albino mouse assessed as lesions at 25 mg/kg, po; format: functional, organism-based; set-up: dose 25 mg/kg
How it was run: (§6)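 Mice killed under deep ether anesthesia 3 h after the writhing test; the oral dose in 0.5% CMC was the one used in that test. Stomachs removed, opened along the great curvature and examined under a dissecting microscope for lesions or bleeding. Reported as ratio of ulceration; n = 6.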

[17] = system: Mus musculus; test: Antiinflammatory activity against carrageenan-induced paw edema in Swiss albino mouse assessed as swelling thickness at 25 mg/kg, po after 270 mins; format: functional; how it was run: as §5
[18] = system: Mus musculus; test: Gastric-ulcerogenic effect in Swiss albino mouse assessed as lesions at 50 mg/kg, po; format: functional, organism-based; set-up: dose 50 mg/kg; how it was run: as §6
[19] = system: Mus musculus; test: Antiinflammatory activity against carrageenan-induced paw edema in Swiss albino mouse assessed as swelling thickness at 200 mg/kg, po after 360 mins; format: functional; how it was run: as §5
[20] = system: Mus musculus; test: Inhibition of carrageenan-induced paw edema in Swiss albino mouse at 50 mg/kg, po after 360 mins relative to control; format: functional; conditions: 6 h; how it was run: as §2
[21] = system: Mus musculus; test: Antiinflammatory activity against carrageenan-induced paw edema in Swiss albino mouse assessed as swelling thickness at 50 mg/kg, po after 360 mins; format: functional; how it was run: as §5
[22] = system: Mus musculus; test: Antiinflammatory activity against carrageenan-induced paw edema in Swiss albino mouse assessed as swelling thickness at 200 mg/kg, po after 90 mins; format: functional; how it was run: as §5
[23] = system: Mus musculus; test: Antiinflammatory activity against carrageenan-induced paw edema in Swiss albino mouse assessed as swelling thickness at 50 mg/kg, po after 270 mins; format: functional; how it was run: as §5
[24] = system: Mus musculus; test: Inhibition of carrageenan-induced paw edema in Swiss albino mouse at 50 mg/kg, po after 90 mins relative to control; format: functional; conditions: 1.5 h; how it was run: as §2
[25] = system: Mus musculus; test: Antiinflammatory activity against carrageenan-induced paw edema in Swiss albino mouse assessed as swelling thickness at 100 mg/kg, po after 360 mins; format: functional; how it was run: as §5
[26] = system: Mus musculus; test: Antiinflammatory activity against carrageenan-induced paw edema in Swiss albino mouse assessed as swelling thickness at 50 mg/kg, po after 90 mins; format: functional; how it was run: as §5
[27] = system: Mus musculus; test: Antiinflammatory activity against carrageenan-induced paw edema in Swiss albino mouse assessed as swelling thickness at 50 mg/kg, po after 180 mins; format: functional; how it was run: as §5
[28] = system: Mus musculus; test: Inhibition of p-benzoquinone-induced writhing in Swiss albino mouse at 200 mg/kg, po relative to control; format: functional; how it was run: as §4
[29] = system: Mus musculus; test: Acute toxicity in Swiss albino mouse assessed as lethal effect at 100 mg/kg/day, po after 72 hrs; format: organism-based; set-up: route oral; conditions: in vivo; how it was run: as §3
[30] = system: Mus musculus; test: Analgesic activity against p-benzoquinone-induced abdominal constriction in Swiss albino mouse assessed as number of writhings at 50 mg/kg, po; format: functional, Abdomen; how it was run: as §1
[31] = system: Mus musculus; test: Antiinflammatory activity against carrageenan-induced paw edema in Swiss albino mouse assessed as swelling thickness at 100 mg/kg, po after 180 mins; format: functional; how it was run: as §5
[32] = system: Mus musculus; test: Analgesic activity against p-benzoquinone-induced abdominal constriction in Swiss albino mouse assessed as number of writhings at 100 mg/kg, po; format: functional, Abdomen; how it was run: as §1
[33] = system: Mus musculus; test: Antiinflammatory activity against carrageenan-induced paw edema in Swiss albino mouse assessed as swelling thickness at 25 mg/kg, po after 90 mins; format: functional; how it was run: as §5
[34] = system: Mus musculus; test: Gastric-ulcerogenic effect in Swiss albino mouse assessed as lesions at 100 mg/kg, po; format: functional, organism-based; set-up: dose 100 mg/kg; how it was run: as §6
[35] = system: Mus musculus; test: Acute toxicity in Swiss albino mouse assessed as lethal effect at 50 mg/kg/day, po after 72 hrs; format: organism-based; set-up: route oral; conditions: in vivo; how it was run: as §3
[36] = system: Mus musculus; test: Antiinflammatory activity against carrageenan-induced paw edema in Swiss albino mouse assessed as swelling thickness at 200 mg/kg, po after 270 mins; format: functional; how it was run: as §5
[37] = system: Mus musculus; test: Antiinflammatory activity against carrageenan-induced paw edema in Swiss albino mouse assessed as swelling thickness at 200 mg/kg, po after 180 mins; format: functional; how it was run: as §5
[38] = system: Mus musculus; test: Antiinflammatory activity against carrageenan-induced paw edema in Swiss albino mouse assessed as swelling thickness at 100 mg/kg, po after 90 mins; format: functional; how it was run: as §5
[39] = system: Mus musculus; test: Inhibition of p-benzoquinone-induced writhing in Swiss albino mouse at 100 mg/kg, po relative to control; format: functional; how it was run: as §4

Compound | Activity [1] | inhibition in vivo at 50 mg/kg [2] [%] | Activity [3] | inhibition in vivo at 25 mg/kg [4] [%] | inhibition in vivo at 100 mg/kg [5] [%] | Activity [6] | Activity [7] | Activity [8] | inhibition in vivo at 100 mg/kg [9] [%] | inhibition in vivo at 100 mg/kg [10] [%] | Activity [11] | inhibition in vivo at 100 mg/kg [12] [%] | Activity [13] | inhibition in vivo at 50 mg/kg [14] [%] | inhibition in vivo at 50 mg/kg [15] [%] | Activity [16] | Activity [17] | Activity [18] | Activity [19] | inhibition in vivo at 50 mg/kg [20] [%] | further results
CS(=O)(=O)c1nc(-c2ccc(Cl)cc2)n[nH]1 | 46.8 | 26.1 | Non-toxic | 16.7 | 21.4 | 42.8 | Non-toxic | 62.8 10^-2mm | 25.6 | 16.3 | 75.4 10^-2mm | 16.9 | 46.2 10^-2mm | 42.8 | 22.2 | Active | 69.5 10^-2mm | Active | 76.1 10^-2mm | 30.3 | Activity [21]: 50.2 10^-2mm; Activity [22]: 59.4 10^-2mm; Activity [23]: 47.9 10^-2mm; inhibition in vivo at 50 mg/kg [24]: 18%; Activity [25]: 51.2 10^-2mm; Activity [26]: 43.6 10^-2mm; Activity [27]: 46.2 10^-2mm; inhibition in vivo at 200 mg/kg [28]: 8.9%; Activity [29]: Non-toxic; Activity [30]: 29.4; Activity [31]: 42.8 10^-2mm; Activity [32]: 31; Activity [33]: 55.2 10^-2mm; Activity [34]: Active; Activity [35]: Non-toxic; Activity [36]: 69.4 10^-2mm; Activity [37]: 65.8 10^-2mm; Activity [38]: 37.5 10^-2mm; inhibition in vivo at 100 mg/kg [39]: 34.5%
CCS(=O)(=O)c1nc(-c2ccc(Br)cc2)n[nH]1 | 50.6 | 24.2 | Non-toxic | 20.4 | 22.3 | 40.9 | Non-toxic | 62.8 10^-2mm | 27.5 | 28.3 | 75.1 10^-2mm | 25.6 | 45.7 10^-2mm | 30.2 | 26.8 | Active | 67.8 10^-2mm | Active | 76.2 10^-2mm | 30 | Activity [21]: 50.4 10^-2mm; Activity [22]: 57.4 10^-2mm; Activity [23]: 49.1 10^-2mm; inhibition in vivo at 50 mg/kg [24]: 35.2%; Activity [25]: 49.9 10^-2mm; Activity [26]: 40.4 10^-2mm; Activity [27]: 43.5 10^-2mm; inhibition in vivo at 200 mg/kg [28]: 1.6%; Activity [29]: Non-toxic; Activity [30]: 35.9; Activity [31]: 38.3 10^-2mm; Activity [32]: 35.2; Activity [33]: 54.6 10^-2mm; Activity [34]: Active; Activity [35]: Non-toxic; Activity [36]: 68.5 10^-2mm; Activity [37]: 61.5 10^-2mm; Activity [38]: 32.1 10^-2mm; inhibition in vivo at 100 mg/kg [39]: 25.6%
